These results are taken from ChEMBL document CHEMBL1130008, “Structure-based design of a potent, selective, and irreversible inhibitor of the catalytic domain of the erbB receptor subfamily of protein tyrosine kinases” (J Med Chem, 1997).

A short description of experiment [1]: Affinity for mouse cyclic-AMP dependent Ser/Thr Kinase.
The target in experiment [2] is T1, Epidermal growth factor receptor (Homo sapiens, UniProt P00533). Description: Inhibition of human erbB-1 receptor tyrosine kinase activity at 5 uM. In outline:
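A431-derived full-length erbB-1 was preincubated with 5 µM nucleoside without ATP, then assayed with 10 µM [32P]ATP and poly(Glu,Tyr) at 25 °C for 10 min; a TCA-precipitate count gave the read-out. Reversibility was tested by treating with 1 mM dithiothreitol.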

The target of experiment [3] is Receptor tyrosine-protein kinase erbB-2 (Homo sapiens, UniProt P04626). In words: Inhibition of human erbB-2 receptor tyrosine kinase.
The target of experiment [4] is T1, Epidermal growth factor receptor. In words: (§1) Rate constant for inactivation of erbB-1 receptor of A431 human epidermoid carcinoma cells. In kind it is cell-based. As to conditions: A-431. In outline: (§2)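 A431 full-length erbB-1 preincubated with 0.1–25 µM nucleoside in kinase buffer lacking ATP for 1, 5, 15 or 30 min. 10 µM [32P]ATP then started a 10 min, 25 °C poly(Glu,Tyr) phosphorylation. Activity as % of control on semilog plots gave pseudo-first-order constants, fitted hyperbolically against concentration. Run in duplicate.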

The target of experiment [5] is Fibroblast growth factor receptor (Homo sapiens) (UniProt P22607+P11362+P22455+P21802). Description: Inhibition of human fibroblast growth factor receptor (FGF) at 50 uM (no effect). In kind it is protein assay.
In experiment [6] the target is T1, Epidermal growth factor receptor. Description: Half life for inactivation of erbB-1 receptor. The gist of the method:
as §2

The target is the same in experiment [7]. In words: Second order rate constant for inactivation of erbB-1 receptor of A431 human epidermoid carcinoma cells. In kind it is cell-based. As to conditions: A-431. The gist of the method:
as §2

Experiment [8] shares this target. Description: Saturation rate constant for complex formation with human erbB-1 receptor. In outline:
as §2

Experiment [9] concerns the target Platelet-derived growth factor receptor beta (Homo sapiens) (UniProt P09619). Description: Inhibition of human Platelet-derived growth factor receptor at 50 uM (no effect).
Experiment [10] has as its target Insulin receptor (Homo sapiens) (UniProt P06213). Description: Inhibition of human insulin receptor tyrosine kinase at 50 uM (no effect).
Experiment [11] addresses T1, Epidermal growth factor receptor. The experiment is described as §1. In kind it is cell-based, A-431. In outline:
as §2

Experiment [12] has the same target. Description: Inhibition of erbB-1 receptor tyrosine kinase from A431 human epidermoid carcinoma cells. In kind it is cell-based, A-431. The gist of the method:
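Full-length erbB-1 purified from A431 cell lysate by anti-EGF-receptor antibody affinity resin and eluted with EGF. Run at 25 °C for 10 min, stopped with TCA, precipitate counted by scintillation.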

Chain of Fibroblast growth factor receptor (Homo sapiens) (P11362 whole entry, looked up): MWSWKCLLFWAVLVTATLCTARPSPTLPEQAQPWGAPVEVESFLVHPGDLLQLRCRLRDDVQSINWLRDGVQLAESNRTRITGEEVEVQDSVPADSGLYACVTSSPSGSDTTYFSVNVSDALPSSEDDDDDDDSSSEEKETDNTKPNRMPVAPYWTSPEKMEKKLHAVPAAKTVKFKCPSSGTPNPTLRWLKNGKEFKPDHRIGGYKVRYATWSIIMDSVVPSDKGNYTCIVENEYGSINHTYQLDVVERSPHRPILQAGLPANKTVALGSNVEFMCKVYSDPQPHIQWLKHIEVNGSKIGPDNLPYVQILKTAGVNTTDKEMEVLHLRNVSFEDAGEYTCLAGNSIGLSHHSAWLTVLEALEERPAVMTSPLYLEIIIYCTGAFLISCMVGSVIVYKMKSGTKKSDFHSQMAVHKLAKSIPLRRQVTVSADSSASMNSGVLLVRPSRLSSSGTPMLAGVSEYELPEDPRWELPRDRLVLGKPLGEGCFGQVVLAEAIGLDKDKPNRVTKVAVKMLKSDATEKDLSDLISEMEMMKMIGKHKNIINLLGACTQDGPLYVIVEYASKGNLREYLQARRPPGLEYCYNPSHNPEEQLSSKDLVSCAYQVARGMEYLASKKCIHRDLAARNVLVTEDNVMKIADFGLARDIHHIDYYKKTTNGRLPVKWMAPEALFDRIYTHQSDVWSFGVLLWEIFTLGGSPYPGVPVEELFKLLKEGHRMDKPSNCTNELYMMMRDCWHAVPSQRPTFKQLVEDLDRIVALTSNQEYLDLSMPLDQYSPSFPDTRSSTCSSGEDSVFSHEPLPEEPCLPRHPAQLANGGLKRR
Chain of Fibroblast growth factor receptor (Homo sapiens) (P21802 whole entry, looked up): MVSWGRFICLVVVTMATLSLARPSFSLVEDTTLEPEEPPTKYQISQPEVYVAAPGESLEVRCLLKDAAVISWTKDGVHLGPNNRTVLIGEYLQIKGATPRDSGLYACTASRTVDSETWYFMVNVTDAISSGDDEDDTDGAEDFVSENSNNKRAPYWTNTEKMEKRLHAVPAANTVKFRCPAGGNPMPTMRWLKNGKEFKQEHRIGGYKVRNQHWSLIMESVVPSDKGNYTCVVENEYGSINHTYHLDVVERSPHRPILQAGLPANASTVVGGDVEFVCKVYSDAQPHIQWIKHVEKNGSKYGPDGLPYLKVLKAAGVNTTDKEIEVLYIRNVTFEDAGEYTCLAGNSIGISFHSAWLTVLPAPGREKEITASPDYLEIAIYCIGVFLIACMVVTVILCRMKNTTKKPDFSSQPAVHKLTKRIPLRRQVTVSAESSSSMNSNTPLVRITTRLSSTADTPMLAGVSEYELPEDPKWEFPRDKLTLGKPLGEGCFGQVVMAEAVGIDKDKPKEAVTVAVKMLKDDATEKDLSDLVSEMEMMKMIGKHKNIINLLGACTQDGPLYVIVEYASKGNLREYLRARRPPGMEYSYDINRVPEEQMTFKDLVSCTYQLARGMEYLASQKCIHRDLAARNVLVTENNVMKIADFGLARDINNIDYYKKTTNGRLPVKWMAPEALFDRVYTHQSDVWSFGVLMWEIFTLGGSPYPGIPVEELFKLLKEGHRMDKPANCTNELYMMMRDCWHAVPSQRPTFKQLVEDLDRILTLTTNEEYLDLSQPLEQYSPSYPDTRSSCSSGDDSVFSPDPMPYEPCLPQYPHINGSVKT
Chain of Fibroblast growth factor receptor (Homo sapiens) (P22455 whole entry, looked up): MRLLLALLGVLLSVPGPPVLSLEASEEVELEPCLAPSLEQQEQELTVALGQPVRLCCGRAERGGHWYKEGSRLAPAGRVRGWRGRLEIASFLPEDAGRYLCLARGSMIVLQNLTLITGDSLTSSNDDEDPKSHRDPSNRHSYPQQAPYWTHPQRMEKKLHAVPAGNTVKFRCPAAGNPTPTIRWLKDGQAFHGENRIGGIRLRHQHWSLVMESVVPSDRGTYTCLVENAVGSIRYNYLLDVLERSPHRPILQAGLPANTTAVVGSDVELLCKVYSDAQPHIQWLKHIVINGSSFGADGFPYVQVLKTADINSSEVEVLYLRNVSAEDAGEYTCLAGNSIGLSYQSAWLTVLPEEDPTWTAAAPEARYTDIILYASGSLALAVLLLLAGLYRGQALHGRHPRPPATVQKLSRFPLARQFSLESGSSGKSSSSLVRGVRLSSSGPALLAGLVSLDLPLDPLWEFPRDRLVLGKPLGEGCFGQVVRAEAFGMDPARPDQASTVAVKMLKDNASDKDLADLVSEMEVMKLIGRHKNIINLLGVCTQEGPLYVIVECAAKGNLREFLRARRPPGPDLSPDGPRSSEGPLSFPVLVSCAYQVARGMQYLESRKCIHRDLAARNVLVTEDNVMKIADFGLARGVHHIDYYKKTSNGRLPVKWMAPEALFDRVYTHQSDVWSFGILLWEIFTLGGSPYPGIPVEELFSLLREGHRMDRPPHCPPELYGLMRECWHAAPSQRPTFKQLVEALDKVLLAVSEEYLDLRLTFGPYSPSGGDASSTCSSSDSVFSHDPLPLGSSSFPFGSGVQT
Chain of Fibroblast growth factor receptor (Homo sapiens) (P22607 whole entry, looked up): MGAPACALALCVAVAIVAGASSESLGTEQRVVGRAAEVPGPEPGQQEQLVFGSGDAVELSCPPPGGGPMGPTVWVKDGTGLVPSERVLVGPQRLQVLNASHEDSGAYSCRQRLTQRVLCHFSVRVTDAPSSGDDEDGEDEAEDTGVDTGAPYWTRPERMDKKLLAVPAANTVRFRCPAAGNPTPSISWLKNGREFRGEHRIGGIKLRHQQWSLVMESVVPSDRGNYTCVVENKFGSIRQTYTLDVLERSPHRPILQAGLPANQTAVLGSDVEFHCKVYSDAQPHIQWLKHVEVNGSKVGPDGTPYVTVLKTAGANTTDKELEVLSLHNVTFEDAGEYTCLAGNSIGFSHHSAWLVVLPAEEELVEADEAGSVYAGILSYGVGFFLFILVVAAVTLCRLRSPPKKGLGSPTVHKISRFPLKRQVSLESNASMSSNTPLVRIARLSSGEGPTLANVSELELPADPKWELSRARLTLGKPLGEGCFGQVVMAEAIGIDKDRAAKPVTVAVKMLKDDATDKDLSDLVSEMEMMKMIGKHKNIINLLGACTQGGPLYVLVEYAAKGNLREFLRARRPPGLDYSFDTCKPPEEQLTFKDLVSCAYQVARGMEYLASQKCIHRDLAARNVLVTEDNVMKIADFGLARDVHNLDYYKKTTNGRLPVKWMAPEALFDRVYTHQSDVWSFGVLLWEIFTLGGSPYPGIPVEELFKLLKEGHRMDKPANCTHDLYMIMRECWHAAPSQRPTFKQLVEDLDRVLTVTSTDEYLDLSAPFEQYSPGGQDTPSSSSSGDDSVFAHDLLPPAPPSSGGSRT
Chain of Receptor tyrosine-protein kinase erbB-2 (P04626 whole entry): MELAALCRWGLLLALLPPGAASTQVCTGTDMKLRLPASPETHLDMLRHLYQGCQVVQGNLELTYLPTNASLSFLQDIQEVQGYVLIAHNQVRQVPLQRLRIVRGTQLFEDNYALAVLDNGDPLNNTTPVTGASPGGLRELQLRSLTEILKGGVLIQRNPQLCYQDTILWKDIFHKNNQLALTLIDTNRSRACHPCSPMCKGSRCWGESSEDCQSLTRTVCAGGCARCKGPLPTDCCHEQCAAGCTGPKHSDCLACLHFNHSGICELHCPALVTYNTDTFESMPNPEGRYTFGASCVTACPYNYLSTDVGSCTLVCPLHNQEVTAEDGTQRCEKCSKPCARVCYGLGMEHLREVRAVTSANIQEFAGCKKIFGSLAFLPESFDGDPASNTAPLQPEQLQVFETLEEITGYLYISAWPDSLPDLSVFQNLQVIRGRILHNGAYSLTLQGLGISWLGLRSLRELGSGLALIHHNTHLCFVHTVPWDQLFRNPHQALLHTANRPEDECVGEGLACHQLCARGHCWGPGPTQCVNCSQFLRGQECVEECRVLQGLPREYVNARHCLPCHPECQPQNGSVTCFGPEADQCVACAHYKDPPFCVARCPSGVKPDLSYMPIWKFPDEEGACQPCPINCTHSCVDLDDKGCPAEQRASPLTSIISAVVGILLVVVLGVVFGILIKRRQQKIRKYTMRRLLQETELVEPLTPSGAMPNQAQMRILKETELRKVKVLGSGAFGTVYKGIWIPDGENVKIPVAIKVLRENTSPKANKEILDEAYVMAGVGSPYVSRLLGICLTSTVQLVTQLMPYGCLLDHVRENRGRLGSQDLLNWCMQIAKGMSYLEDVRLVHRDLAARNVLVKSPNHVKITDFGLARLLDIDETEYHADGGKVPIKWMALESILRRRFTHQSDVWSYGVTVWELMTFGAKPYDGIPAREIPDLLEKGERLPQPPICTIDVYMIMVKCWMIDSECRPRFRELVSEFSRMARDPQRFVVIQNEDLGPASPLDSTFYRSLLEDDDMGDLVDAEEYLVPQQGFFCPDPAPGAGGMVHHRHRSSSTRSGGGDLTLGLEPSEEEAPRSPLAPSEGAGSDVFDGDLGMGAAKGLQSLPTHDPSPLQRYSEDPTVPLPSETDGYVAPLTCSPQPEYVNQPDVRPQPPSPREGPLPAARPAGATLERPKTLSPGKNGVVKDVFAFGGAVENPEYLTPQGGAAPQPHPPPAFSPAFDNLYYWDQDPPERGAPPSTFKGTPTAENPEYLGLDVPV

As a reminder, the Kd is the concentration at which binding is half-saturated. Low values mean a tighter complex, high ones a looser complex. Turning to `Nc1ncnc2c1ncn2[C@@H]1O[C@H](COP(=O)(O)OP(=O)(O)OP(=O)(O)O)[C@@H](O)[C@H]1O` [ADENOSINE TRIPHOSPHATE], the Kd in experiment [1] was 10 µM.
The inhibition is the relative decrease from the control value, in per cent. A high value points to strong suppression. In general, IC50 refers to the concentration that inhibits the measured activity by half. High values mean weaker potency in that assay, low ones greater potency in that assay. `Nc1ncnc2c1ncn2[C@@H]1O[C@H](CO)[C@@H](O)[C@H]1S`: in [2], the inhibition is 70%. For the same compound, the IC50 in experiment [3] was 45 µM. Moreover, in experiment [4], the kmax was 0.0023 s⁻¹. Also, the Concentration in experiment [5], in experiment [9] and in [10] was 50 µM in each case. In experiment [6], the T1/2 came to 5 min. Also, in experiment [7], the kmax/KS turned out to be 2000 M⁻¹ s⁻¹. Also, the KS in experiment [8] turned out to be 1 µM. Further, the Kd in [11] was determined as 1000 nM.
Take `Nc1ncnc2c1ncn2[C@@H]1O[C@H](CO)[C@@H](O)[C@H]1O` [ADENOSINE]: the Kd in [1] was found to be 35 µM. The IC50 in [12] was 195 µM; in experiment [3] it was around 1600 µM. Further, the Concentration in [5], in [9] and in experiment [10] was 50 µM in each case.
In experiment [1], `Nc1ncnc2c1ncn2[C@@H]1O[C@H](COP(=O)(O)OP(=O)(O)O)[C@@H](O)[C@H]1O` [ADENOSINE DIPHOSPHATE] had a Kd of 10 µM.
